This is an account of results in ChEMBL document CHEMBL4130352, “Ciprofloxacin-nitroxide hybrids with potential for biofilm control” (Eur J Med Chem, 2017).

Converted amounts (≈) assume the structure as drawn. The source made the active and inactive calls. No cut-off for these calls is given here.

The subject of one data set is Pseudomonas aeruginosa. Briefly: Antibiofilm activity against Pseudomonas aeruginosa PA14 assessed as dispersion of bacteria from biofilms at 20 uM after 2 to 3 hrs. In kind it is functional, organism-based.
Settings: not given
The gist of the method: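 PA14 biofilms grown 2 days in flow cells at 37°C, then exposed to 20 μM compound. Dispersed cells were collected from chamber effluent at set times, plated on Pseudomonas Isolation Agar and incubated at 37°C. CFU/mL was counted the next day, and fold-change in dispersed viable cells was calculated against untreated PA14 effluent.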
As to `CC1(C)CC(C(=O)N2CCN(c3cc4c(cc3F)c(=O)c(C(=O)O)cn4C3CC3)CC2)CC(C)(C)N1[O]`, the outcome was Active.

A further data set relates to Pseudomonas aeruginosa. In words: Inhibition of planktonic growth of Pseudomonas aeruginosa PA14 after 24 hrs by broth microdilution method. The settings on record: in vitro. In kind it is organism-based. In outline: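 Broth microdilution in polypropylene microtiter plates. Compounds added as DMSO solutions, inoculum 5×10^5 CFU/mL final, incubated 37 °C for 24 h. MIC taken as the lowest concentration with no visible growth.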
`CC1(C)CC(C(=O)N2CCN(c3cc4c(cc3F)c(=O)c(C(=O)O)cn4C3CC3)CC2)C(C)(C)N1[O]` (stereo not drawn) registered an MIC of 160 µM (≈ 79.9 µg/mL).
Turning to `CON1C(C)(C)c2ccc(C(=O)N3CCN(c4cc5c(cc4F)c(=O)c(C(=O)O)cn5C4CC4)CC3)cc2C1(C)C`, the MIC was > 284 µM.
On the same count and under the same terms, for `CON1C(C)(C)CC(C(=O)N2CCN(c3cc4c(cc3F)c(=O)c(C(=O)O)cn4C3CC3)CC2)C1(C)C` (stereo not drawn) the value was 311 µM (≈ 160 µg/mL).
Same read-out and setting: next, `O=C(O)c1cn(C2CC2)c2cc(N3CCNCC3)c(F)cc2c1=O` [CIPROFLOXACIN]: 0.5 µM (≈ 0.166 µg/mL); `CON1C(C)(C)CC(C(=O)N2CCN(c3cc4c(cc3F)c(=O)c(C(=O)O)cn4C3CC3)CC2)CC1(C)C`: > 303 µM; `CC1(C)CC(C(=O)N2CCN(c3cc4c(cc3F)c(=O)c(C(=O)O)cn4C3CC3)CC2)CC(C)(C)N1[O]`: 312 µM (≈ 160 µg/mL).

In a further data set the test system is Pseudomonas aeruginosa. In words: Effect on Pseudomonas aeruginosa PA14 assessed as dead cells at 20 uM preincubated for 24 hrs measured after 2 hrs (reference value: 4%). It is filed as organism-based.
Settings: not given
For `CC1(C)CC(N2CCN(c3cc4c(cc3F)c(=O)c(C(=O)O)cn4C3CC3)CC2)CC(C)(C)N1[O]`, the Activity is recorded as 50%.
The same measure, in the same setting: for `CC1(C)CC(C(=O)N2CCN(c3cc4c(cc3F)c(=O)c(C(=O)O)cn4C3CC3)CC2)C(C)(C)N1[O]` (stereo not drawn) the value was 0%.
Consider `CON1C(C)(C)c2ccc(C(=O)N3CCN(c4cc5c(cc4F)c(=O)c(C(=O)O)cn5C4CC4)CC3)cc2C1(C)C`, for which the Activity was found to be 2%.
As to `CON1C(C)(C)CC(C(=O)N2CCN(c3cc4c(cc3F)c(=O)c(C(=O)O)cn4C3CC3)CC2)C1(C)C` (stereo not drawn), the Activity came to 9%.
As for `CON1C(C)(C)CC(C(=O)N2CCN(c3cc4c(cc3F)c(=O)c(C(=O)O)cn4C3CC3)CC2)CC1(C)C`, the Activity worked out at 16%.
Same read-out and setting: for `CC1(C)CC(C(=O)N2CCN(c3cc4c(cc3F)c(=O)c(C(=O)O)cn4C3CC3)CC2)CC(C)(C)N1[O]` the value was 6%.

The subject of another data set is RD. Briefly: Cytotoxicity against human RD cells assessed as reduction in cell viability at 5 to 40 uM after 24 hrs by LDH release assay. In kind it is cell-based.
Settings: not given
In outline:
(§1)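 HEK 293 and RD cells were grown in DMEM with 10% FBS at 37°C, 5% CO2, and seeded the day before at 50,000 (HEK 293) or 20,000 (RD) cells per well. Compounds (5 mM DMSO stock) were added at 5–40 μM for 24 h, with 0.8% DMSO in all wells. LDH release was normalised to untreated cells and 3 h lysis-buffer controls. Run in triplicate.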
For orientation: Release of lactate dehydrogenase indicates damage to the cell membrane.
On to `CON1C(C)(C)c2ccc(C(=O)N3CCN(c4cc5c(cc4F)c(=O)c(C(=O)O)cn5C4CC4)CC3)cc2C1(C)C`, for which the Activity result was “Non-Toxic”.
As for `CON1C(C)(C)CC(C(=O)N2CCN(c3cc4c(cc3F)c(=O)c(C(=O)O)cn4C3CC3)CC2)CC1(C)C`, the Activity entry was “Non-Toxic”.
Turning to `CC1(C)CC(C(=O)N2CCN(c3cc4c(cc3F)c(=O)c(C(=O)O)cn4C3CC3)CC2)CC(C)(C)N1[O]`, the Activity result is listed as “Non-Toxic”.

The subject of the next data set is Pseudomonas aeruginosa. In words: Antibiofilm activity against Pseudomonas aeruginosa PA14 assessed as removal of biomass at 20 uM preincubated for 24 hrs measured after 2 hrs by SYTO/propidium iodide double-staining-based confocal laser scanning microscopic analysis relative to control. It is filed as functional.
Settings: not given
On to `CC1(C)CC(C(=O)N2CCN(c3cc4c(cc3F)c(=O)c(C(=O)O)cn4C3CC3)CC2)C(C)(C)N1[O]` (stereo not drawn), for which the Activity was found to be 67%.
As to `CON1C(C)(C)c2ccc(C(=O)N3CCN(c4cc5c(cc4F)c(=O)c(C(=O)O)cn5C4CC4)CC3)cc2C1(C)C`, the Activity was determined as 53%.
Turning to `CON1C(C)(C)CC(C(=O)N2CCN(c3cc4c(cc3F)c(=O)c(C(=O)O)cn4C3CC3)CC2)C1(C)C` (stereo not drawn), the Activity was found to be 24%.
Still for that read-out and setting: next, `CON1C(C)(C)CC(C(=O)N2CCN(c3cc4c(cc3F)c(=O)c(C(=O)O)cn4C3CC3)CC2)CC1(C)C`: 17%; `CC1(C)CC(C(=O)N2CCN(c3cc4c(cc3F)c(=O)c(C(=O)O)cn4C3CC3)CC2)CC(C)(C)N1[O]`: 37%.

For a further data set, the system named is Pseudomonas aeruginosa. Briefly: Antibiofilm activity against Pseudomonas aeruginosa PA14 assessed as removal of mature biofilm at 40 uM preincubated for 24 hrs measured after 2 hrs by SYTO/propidium iodide double-staining-based confocal laser scanning microscopic analysis relative to control. In kind it is functional.
Settings: not given
As to `CC1(C)CC(N2CCN(c3cc4c(cc3F)c(=O)c(C(=O)O)cn4C3CC3)CC2)CC(C)(C)N1[O]`, the Activity entry is reported as “<=95%”.

For the next data set, the system named is Pseudomonas aeruginosa. In words: Inhibition of planktonic growth of Pseudomonas aeruginosa PA14 assessed as reduction of colony forming units after 24 hrs. It is filed as organism-based.
Settings: not given
In outline:
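Overnight PA14 cultures were diluted 1:100 with or without compound (0–160 μM) and incubated 24 h. Samples were then 10-fold serially diluted and plated on LB agar, grown overnight at 37°C, and CFU were counted.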
As for `CON1C(C)(C)c2ccc(C(=O)N3CCN(c4cc5c(cc4F)c(=O)c(C(=O)O)cn5C4CC4)CC3)cc2C1(C)C`, the MIC was > 160 µM.

The test system of the next data set is Pseudomonas aeruginosa. In words: Antibiofilm activity against Pseudomonas aeruginosa PA14 assessed as total live biofilm biomass eradication at 20 uM preincubated for 24 hrs measured after 2 hrs by SYTO/propidium iodide double-staining-based confocal laser scanning microscopic analysis relative to control.
Settings: not given
It is filed as functional.
With `CC1(C)CC(N2CCN(c3cc4c(cc3F)c(=O)c(C(=O)O)cn4C3CC3)CC2)CC(C)(C)N1[O]`, the Activity amounted to 80%.
Consider `CC1(C)CC(C(=O)N2CCN(c3cc4c(cc3F)c(=O)c(C(=O)O)cn4C3CC3)CC2)C(C)(C)N1[O]` (stereo not drawn), for which the Activity came to 67%.
Take `CON1C(C)(C)c2ccc(C(=O)N3CCN(c4cc5c(cc4F)c(=O)c(C(=O)O)cn5C4CC4)CC3)cc2C1(C)C`: the Activity is 54%.
With `CON1C(C)(C)CC(C(=O)N2CCN(c3cc4c(cc3F)c(=O)c(C(=O)O)cn4C3CC3)CC2)C1(C)C` (stereo not drawn), the Activity worked out at 31%.
On the same count and under the same terms, for `CON1C(C)(C)CC(C(=O)N2CCN(c3cc4c(cc3F)c(=O)c(C(=O)O)cn4C3CC3)CC2)CC1(C)C` the value was 30%; for `CC1(C)CC(C(=O)N2CCN(c3cc4c(cc3F)c(=O)c(C(=O)O)cn4C3CC3)CC2)CC(C)(C)N1[O]`, 41%.

A further data set relates to Pseudomonas aeruginosa. Briefly: Antibiofilm activity against Pseudomonas aeruginosa PA14 assessed as dispersion of bacteria from biofilms at 20 uM after 18.5 hrs relative to control. It is filed as functional.
Settings: not given
In outline:
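PA14 biofilms pre-grown 2 days at 37°C in flow cells, then treated with 20 μM compound. Dispersed cells collected from chamber effluent at set times, plated on Pseudomonas Isolation Agar at 37°C, counted next day as CFU/mL. Fold change in viable dispersed cells calculated against untreated PA14 biofilms.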
Take `CON1C(C)(C)CC(C(=O)N2CCN(c3cc4c(cc3F)c(=O)c(C(=O)O)cn4C3CC3)CC2)CC1(C)C`: the “fold change (FC)” value is listed as 0.

A further data set has as its system HEK293. Briefly: Cytotoxicity against HEK293 cells assessed as reduction in cell viability at 5 to 40 uM after 24 hrs by LDH release assay. In kind it is cell-based. The settings on record: human, hek293, 24 h. In outline:
as §1
Regarding `CON1C(C)(C)c2ccc(C(=O)N3CCN(c4cc5c(cc4F)c(=O)c(C(=O)O)cn5C4CC4)CC3)cc2C1(C)C`, the Activity result is given as “Non-Toxic”.
As to `CON1C(C)(C)CC(C(=O)N2CCN(c3cc4c(cc3F)c(=O)c(C(=O)O)cn4C3CC3)CC2)CC1(C)C`, the Activity result is on record as “Non-Toxic”.
Regarding `CC1(C)CC(C(=O)N2CCN(c3cc4c(cc3F)c(=O)c(C(=O)O)cn4C3CC3)CC2)CC(C)(C)N1[O]`, the Activity entry is given as “Non-Toxic”.
